# Experimental data taken from article PMC4710169 (Biomedical chromatography : BMC, 2014).
# What was measured:
# [1] = Short- and long-term stability in mouse plasma; assay type: in vitro ADME; settings: for compound remaining intact in mouse plasma: 4°C
# Method in brief: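 Mouse plasma spiked at 324 and 3240 ng/mL, analysed in duplicate. Short-term storage at 37°C (2, 4, 6, 8, 12, 24 h) or 4°C (4, 8, 12, 24 h); long-term storage at −80°C for 2–8 weeks. Samples then methanol-extracted and analysed by HPLC-DAD. Results given as percent of freshly prepared samples.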
# [2] = Bench-top stability in mouse plasma and tissue homogenates at 25°C; assay type: in vitro ADME; settings: plasma and most tissue homogenates except for liver
# pancreatic cancer cells = settings: ref: our previous studies; cited from earlier work
# mouse plasma proteins = assay: Plasma protein binding by micro-ultrafiltration; assay type: in vitro ADME; settings: 37°C, 1 h
# Method in brief: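 Mouse plasma spiked at 324 and 3240 ng/mL and held at 37°C for 1 h; PBS used as control matrix. Micro-ultrafiltration by centrifugation at 2000g until dry. Filtrate (free, F) and unfiltered solution (total, T) each assayed in triplicate by HPLC, and filter-bound amount (X) also measured. Percent bound = [(T−F−X)/T]×100.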
# [3] = Stock solution stability at room temperature; assay type: physicochemical; settings: room temperature (25°C), 24 h; 324 and 3240 ng/mL
# Method in brief: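 Stock solutions of analyte and internal standard, at 324 and 3240 ng/mL, tested fresh and after storage at 25°C. Tested at 6, 12 and 24 h after preparation, using the same extraction and C18 HPLC-DAD (295 nm) procedure.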
# [4] = Homogenization stability in mouse tissues; assay type: in vitro ADME; settings: homogenized
# Method in brief: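 Compound at 324 and 3240 ng/mL injected into equal weights of blank mouse tissue, kept inside the organ. Tissue homogenized in two volumes (v/w) PBS on ice, extracted at once by methanol precipitation and analysed immediately. Analysis by C18 HPLC-DAD at 295 nm. Recovery given as percent of initial concentration.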
# [5] = Nonspecific binding to container surface; assay type: physicochemical, mouse
# Method in brief: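 Sequential transfer test. Plasma or tissue homogenate spiked at 324 or 3240 ng/mL was poured, without a pipette, through four identical clean tubes in turn. Solution stood 5–20 min at room temperature in each donor tube for adsorption. 100 μL taken from each tube and measured by the same extraction and HPLC-DAD method.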
# tumor growth = settings: 40 mg/kg intraperitoneal; ref: our previous studies; cited from earlier work
# [6] = system: hepatic microsomal S9 fractions from CD2F1 mice; assay: S9 metabolism in vitro; assay type: in vitro ADME; settings: mouse S9, 60 min incubation, 37°C
# Method in brief: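 Hepatic S9 fraction from CD2F1 mice, containing phase I and II enzymes and cofactors, incubated with compound. Compound added as a 3240 ng/mL DMSO solution (not final concentration) into cold 100 mM Tris, pH 7.4. Duplicate portions taken at 0, 15, 30, 45 and 60 min and analysed for intact compound by HPLC, against a no-S9 control.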
# [7] = assay type: in vivo, female nu/nu mice
# Method in brief: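 Nude mice carrying subcutaneous MIAPaCa-2 xenografts (1 × 10^7 cells, left inguinal) were dosed once with 40 mg/kg i.p. when tumours reached 100 mg, n=3 per group. Vehicle was PEG400–EtOH–saline (57.1:14.3:28.6). Retro-orbital plasma and necropsy tissues taken at 0–24 h. Urine and feces collected over 24 h in metabolic cages. Tissues homogenized in PBS, methanol-extracted and measured by HPLC-DAD.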
# Freeze–thaw stability = assay type: in vitro ADME
# Method in brief: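 Samples at 324 and 3240 ng/mL, run in triplicate. Each cycle was 24 h at −20°C, then unassisted thawing at room temperature, then refreezing; three cycles in total. Samples then extracted with methanol (0.04% formic acid) on ice and analysed by reversed-phase HPLC-DAD at 295 nm. Final concentration expressed as percent of initial.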
# [8] = female, nu/nu, mouse, plasma, intraperitoneal, 40 mg/kg
structure (smiles),measurement,setting,value
"COc1ccc2[nH]c3c(-c4cccc5ccccc45)nccc3c2c1 [SP-141, 6-methoxy-1-(naphthalen-1-yl)-9H-pyrido[3,4-b]indole]",compound remaining intact in mouse plasma,"[1]; 24 h, 324 ng/mL",95.9%
same,compound remaining intact in mouse plasma,"[1]; 24 h, 3240 ng/mL",94.3%
same,compound remaining in mouse plasma,"[1]; 37°C, 24 h, both 324 and 3240 ng/mL",more than 77%
same,compound remaining in mouse plasma,"[1]; −80°C, 8 weeks, 324 ng/mL",95.7%
same,compound remaining in mouse plasma,"[1]; −80°C, 8 weeks, 3240 ng/mL",98.7%
same,bench-top stability,[2],relatively stable
same,effective level against pancreatic cancer cells in vitro,pancreatic cancer cells,submicromolar
same,bound to proteins in mouse plasma,mouse plasma proteins; 324 ng/mL,57.23%
same,bound to proteins in mouse plasma,mouse plasma proteins; 3240 ng/mL,62.61%
same,stock solution stability,[3],unchanged
same,recovery at 324 ng/mL,[4]; blank brain tissue,91.3 ± 0.98%
same,recovery at 3240 ng/mL,[4]; blank brain tissue,101 ± 1.45%
same,recovery at 324 ng/mL,[4]; blank heart tissue,81.8 ± 4.47%
same,recovery at 3240 ng/mL,[4]; blank heart tissue,86.6 ± 1.39%
same,recovery at 324 ng/mL,[4]; blank kidney tissue,82.5 ± 2.6%
same,recovery at 3240 ng/mL,[4]; blank kidney tissue,87.8 ± 1.36%
same,recovery at 324 ng/mL,[4]; blank liver tissue,86.7 ± 1.36%
same,recovery at 3240 ng/mL,[4]; blank liver tissue,89.22 ± 0.77%
same,recovery at 324 ng/mL,[4]; blank lung tissue,89 ± 1.57%
same,recovery at 3240 ng/mL,[4]; blank lung tissue,93.3 ± 1.02%
same,recovery at 324 ng/mL,[4]; blank muscle tissue,97.18 ± 0.9%
same,recovery at 3240 ng/mL,[4]; blank muscle tissue,97.5 ± 1.47%
same,recovery at 324 ng/mL,[4]; blank spleen tissue,93 ± 5.2%
same,recovery at 3240 ng/mL,[4]; blank spleen tissue,99.7 ± 1.15%
same,recovery at 324 ng/mL,[4]; blank tumor tissue,99.61 ± 0.79%
same,recovery at 3240 ng/mL,[4]; blank tumor tissue,99.12 ± 0.19%
same,"Recovery (%) ± SD (%), nonspecific binding","[5]; Brain, 324 ng/mL",96.29 ± 2.54%
same,"Recovery (%) ± SD (%), nonspecific binding","[5]; Brain, 3240 ng/mL",100.58 ± 0.81%
same,"Recovery (%) ± SD (%), nonspecific binding","[5]; Heart, 324 ng/mL",100.41 ± 0.27%
same,"Recovery (%) ± SD (%), nonspecific binding","[5]; Heart, 3240 ng/mL",98.82 ± 0.38%
same,"Recovery (%) ± SD (%), nonspecific binding","[5]; Kidney, 324 ng/mL",99.88 ± 3.11%
same,"Recovery (%) ± SD (%), nonspecific binding","[5]; Kidney, 3240 ng/mL",97.13 ± 1.04%
same,"Recovery (%) ± SD (%), nonspecific binding","[5]; Liver, 324 ng/mL",104.91 ± 6.65%
same,"Recovery (%) ± SD (%), nonspecific binding","[5]; Liver, 3240 ng/mL",99.69 ± 1.38%
same,"Recovery (%) ± SD (%), nonspecific binding","[5]; Lungs, 324 ng/mL",96.64 ± 2.24%
same,"Recovery (%) ± SD (%), nonspecific binding","[5]; Lungs, 3240 ng/mL",99.99 ± 0.21%
same,"Recovery (%) ± SD (%), nonspecific binding","[5]; Muscle, 324 ng/mL",101.12 ± 2.33%
same,"Recovery (%) ± SD (%), nonspecific binding","[5]; Muscle, 3240 ng/mL",99.19 ± 1.01%
same,"Recovery (%) ± SD (%), nonspecific binding","[5]; Plasma, 324 ng/mL",98.95 ± 1.49%
same,"Recovery (%) ± SD (%), nonspecific binding","[5]; Plasma, 3240 ng/mL",100.49 ± 0.04%
same,"Recovery (%) ± SD (%), nonspecific binding","[5]; Spleen, 324 ng/mL",99.54 ± 2.10%
same,"Recovery (%) ± SD (%), nonspecific binding","[5]; Spleen, 3240 ng/mL",99.99 ± 0.22%
same,"Recovery (%) ± SD (%), nonspecific binding","[5]; Tumor, 324 ng/mL",96.84 ± 2.30%
same,"Recovery (%) ± SD (%), nonspecific binding","[5]; Tumor, 3240 ng/mL",99.20 ± 0.57%
same,effect on tumor growth in vivo,tumor growth,suppresses the tumor growth
same,host toxicity in vivo,tumor growth,no significant host toxicity
same,compound metabolized by phase II components,[6],18.8%
same,order of highest overall concentrations in tissues,[7]; 40 mg/kg i.p. single dose,spleen > lungs > liver > kidney > brain > tumor > muscle > heart
same,concentration in plasma,"[7]; 40 mg/kg i.p. single dose, 6 h",undetectable
same,detection in tumor tissue,"[7]; 40 mg/kg i.p., 24 h after administration, low concentrations",could be detected
same,excretion of parent compound in urine and feces,"[7]; 40 mg/kg i.p., 24 h collection, data not shown",minimally excreted
same,half-life in plasma,"[7]; 40 mg/kg i.p., tumor-bearing nude mice",short half-life
same,concentration at 10 min,[7]; [8],~3000 ng/mL
same,concentration at 4 h,[7]; [8],200 ng/mL
same,percentage of remaining concentration after three freeze–thaw cycles,Freeze–thaw stability; 324 ng/mL,98.24 ± 0.69%
same,percentage of remaining concentration after three freeze–thaw cycles,Freeze–thaw stability; 3240 ng/mL,97.44 ± 1.53%
"COc1ccc2c(c1)[nH]c1c(-c3ccc4ccccc4c3)nccc12 [SP-157, 7-methoxy-1-(naphthalen-2-yl)-9H-pyrido[3,4-b]indole, reference compound]",stock solution stability,[3],unchanged
